MrgX1 antag: blocks BAM8-22 activation of human MrgX1 receptor | 310,000 compounds, 1.3% hits | MRGX1-HEK293 calcium flux, Fluo-4, BAM8-22 antagonism; stronger effect = lower value | Q96LB2 | B-score at 10 µM;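 active = calcium-response B-score plate-corrected more than 3 library SD below zero, starting fluorescence within 5 deviations, no agonist response on first addition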;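 also: peak minus trough fluorescence over baseline after final BAM8-22 challenge near maximal dose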
Target sequence (Q96LB2 whole entry, looked up): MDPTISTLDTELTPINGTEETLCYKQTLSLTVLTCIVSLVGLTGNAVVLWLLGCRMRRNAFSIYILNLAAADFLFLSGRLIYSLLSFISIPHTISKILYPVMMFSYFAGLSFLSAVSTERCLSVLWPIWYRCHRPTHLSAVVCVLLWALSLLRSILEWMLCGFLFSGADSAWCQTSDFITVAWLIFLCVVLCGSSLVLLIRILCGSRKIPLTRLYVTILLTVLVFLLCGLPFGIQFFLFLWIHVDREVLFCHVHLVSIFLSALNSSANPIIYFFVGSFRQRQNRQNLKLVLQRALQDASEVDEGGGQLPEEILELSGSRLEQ
MrgX1 ag: activates human MrgX1 receptor signaling; Q96LB2; MrgX1-HEK293 cells, Fluo-4 calcium fluorescence, agonist mode; stronger effect = higher value; B-score at 10 µM; 310,000 compounds, 0.44% hits;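 active = calcium response B-score plate-corrected fluorescence ratio at least 3 library SD, with starting fluorescence B-score inside 5 SD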
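Assay system: stable human MrgX1 HEK293 cell line. Quantity: 15,000 cells per well. Schedule: cells plated overnight, dye loaded 0.5 h 37 °C, 0.5 h room temperature. Detection: Fluo-4 NW calcium-flux fluorescence, kinetic read. Read-out basis: peak-minus-minimum fluorescence over baseline, converted to B scores. Control set: positive and negative control wells on each plate.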
MrgX1 PAM: human MrgX1 positive allosteric modulation, primary screen; MrgX1-HEK293, Fluo-4 calcium flux, FDSS; stronger effect = higher value; Q96LB2; B-score at 10 µM; 310,000 compounds, 0.63% hits;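 active = plate-corrected calcium response at least 3 library SD above typical, normal starting fluorescence, not activating the receptor alone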;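 also: compound read alongside a low EC10 to EC30 dose of BAM8-22 agonist; peak minus trough fluorescence over baseline measured at the second addition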
RGS4 block: inhibitors of human RGS4 | B-score at 10 µM | HEK293 M3R/RGS4 inducible, Fluo-4 calcium flux; stronger effect = higher value; triggered by carbachol at its EC20 | P49798 | 310,000 compounds, 0.45% hits;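 active = B-score, a plate-corrected calcium signal, over three deviations above library mean, with baseline fluorescence within five deviations of library mean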;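 also: RGS4 expression induced by doxycycline in cells with stable M3 receptor; B-score is computed from the integrated fluorescence ratio over baseline after carbachol; higher B-score means a larger calcium signal and so more RGS4 inhibition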
Target sequence (P49798 whole entry, looked up): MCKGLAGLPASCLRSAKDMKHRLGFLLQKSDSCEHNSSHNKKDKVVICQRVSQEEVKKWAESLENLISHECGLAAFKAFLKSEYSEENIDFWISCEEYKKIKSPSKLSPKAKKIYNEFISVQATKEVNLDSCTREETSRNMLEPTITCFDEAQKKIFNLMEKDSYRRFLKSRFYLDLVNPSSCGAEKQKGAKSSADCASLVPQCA
RGS4 act: RGS4 potentiation or activation; B-score at 10 µM; HEK293 M3R/inducible RGS4, carbachol calcium flux Fluo4; stronger effect = lower value; AID 463111; 310,000 compounds, 0.92% hits;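 active = B-score of the integrated calcium signal more than 4 SD below the library mean, with starting fluorescence not abnormally high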;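 also: negative B-score means reduced calcium response which marks RGS4 activation or potentiation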
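Assay system: Inducible-RGS4 HEK293 cells carrying M3 receptor | Schedule: Compound preincubation 20 min at room temperature before agonist | Signal: Kinetic calcium fluorescence imaging with Fluo4-AM dye, 2 µM | Read-out basis: B score from integrated fluorescence ratio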
MrgX1 ant reconf: reconfirmed antagonist of human MrgX1 receptor signaling. shares compounds with MrgX1 antag. remaining BAM8-22 calcium response % of control (stronger effect = lower value), % at 10 µM. 2,300 compounds, 19% hits. MrgX1-HEK293, BAM8-22 calcium flux, Fluo-4; stronger effect = lower value. AID 602420;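 active = remaining agonist calcium response no higher than 100% minus 3 SD of agonist-only control wells, with starting fluorescence near control levels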;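 also: agonist BAM8-22 given at a near maximal EC90 to ECmax level; peak minus minimum fluorescence divided by baseline after agonist addition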
HEK293 Ca flux: activity in parental HEK293 cells lacking MrgX1; shares compounds with MrgX1 antag; Fluo-4 calcium fluorescence, FDSS; fluorescence ratio F(max-min)/F0 at 10 µM; 4,000 compounds, 2% hits; AID 624111;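 active = duplicate-averaged calcium fluorescence ratio at least three times the standard deviation of buffer wells, a nonspecific response in parental cells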
HEK293 Ca counter: activity in parental HEK293 cells without MrgX1; AID 624114; parental HEK293 calcium flux, Fluo-4 fluorescence ratio; stronger effect = higher value; 4,000 compounds, 0.4% hits; shares compounds with MrgX1 antag; fluorescence ratio F(max-min)/F0 at 10 µM;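 active = calcium fluorescence ratio, averaged over duplicates, at least 3 SD of the buffer-well ratio, meaning a nonspecific response in receptor-free cells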;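 also: untransfected parental HEK293 lacking MrgX1 used as counterscreen for MrgX1 allosteric activators; fluorescence change taken during the second addition on a kinetic imager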
HEK293 Ca cntr2: MrgX1 activator counter-screen hit in parental HEK293 cells. shares compounds with MrgX1 antag. Fluo-4 calcium fluorescence (FDSS); stronger effect = higher value. fluorescence ratio F(max-min)/F0 at 10 µM. 4,000 compounds, 8.7% hits. AID 624115;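 active = calcium fluorescence ratio at least three times the spread of buffer wells, meaning a non-specific response in parental cells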
Numbers stand for hits. In the library only some 3.5% were active in any assay of this set; here they are far more common.

How did COc1ccc(NC(=O)C2=C(C)Nc3nc(CCCO)nn3C2c2ccc(OC)c(OC)c2)cc1 (stereo unspecified) do in these assays?
MrgX1 antag: inactive; MrgX1 ag: inactive; MrgX1 PAM: inactive; RGS4 block: inactive; RGS4 act: inactive

Results for CCOc1ccc(S(=O)(=O)Nc2cc(Cl)ccc2O)cc1 ?
MrgX1 antag: -4.6; MrgX1 ag: inactive; MrgX1 PAM: inactive; RGS4 block: inactive; RGS4 act: inactive; MrgX1 ant reconf: 85%; HEK293 Ca flux: inactive; HEK293 Ca counter: inactive; HEK293 Ca cntr2: inactive

What do the screens show for `O=C(Nc1cccnc1)Nc1ccc(F)c(Cl)c1`?
MrgX1 antag: -5.21; MrgX1 ag: inactive; MrgX1 PAM: inactive; RGS4 block: inactive; RGS4 act: inactive; MrgX1 ant reconf: 69.0%; HEK293 Ca flux: inactive; HEK293 Ca counter: inactive; HEK293 Ca cntr2: inactive

How did COc1ccc(C(c2c(O)nc(SC)n(C)c2=O)c2c(O)nc(SC)n(C)c2=O)cc1O do in these assays?
MrgX1 antag: -7.35; MrgX1 ag: inactive; MrgX1 PAM: inactive; RGS4 block: inactive; RGS4 act: inactive; MrgX1 ant reconf: inactive; HEK293 Ca flux: inactive; HEK293 Ca counter: inactive; HEK293 Ca cntr2: inactive

How did O=c1cc(C(F)(F)F)[nH]c2ccc(C(F)(F)F)cc12 do in these assays?
MrgX1 antag: -4.72; MrgX1 ag: inactive; MrgX1 PAM: inactive; RGS4 block: inactive; RGS4 act: inactive; MrgX1 ant reconf: inactive; HEK293 Ca flux: inactive; HEK293 Ca counter: inactive; HEK293 Ca cntr2: inactive

What do the screens show for `CN1CCN(c2ccc(-c3ccnn3C(=O)Nc3ccccc3)cc2)CC1`?
MrgX1 antag: -10.3; MrgX1 ag: inactive; MrgX1 PAM: inactive; RGS4 block: inactive; RGS4 act: inactive; MrgX1 ant reconf: inactive; HEK293 Ca flux: inactive; HEK293 Ca counter: inactive; HEK293 Ca cntr2: inactive

Results for CCc1c(C)sc(NC(=O)c2ccoc2C)c1C(N)=O ?
MrgX1 antag: -5.9; MrgX1 ag: inactive; MrgX1 PAM: inactive; RGS4 block: inactive; RGS4 act: inactive; MrgX1 ant reconf: inactive; HEK293 Ca flux: inactive; HEK293 Ca counter: inactive; HEK293 Ca cntr2: inactive

What do the screens show for `Cc1ccc2cc(CN(Cc3cccs3)Cc3nnnn3CC3CCCO3)c(=O)[nH]c2c1` (stereo unspecified)?
MrgX1 antag: -4.8; MrgX1 ag: inactive; MrgX1 PAM: inactive; RGS4 block: inactive; RGS4 act: inactive; MrgX1 ant reconf: inactive; HEK293 Ca flux: inactive; HEK293 Ca counter: inactive; HEK293 Ca cntr2: inactive

Results for Cc1ccc2c(c1)N(C(=O)CCC(=O)NCCCN1CCN(C)CC1)CCO2 ?
MrgX1 antag: -8.7; MrgX1 ag: inactive; MrgX1 PAM: inactive; RGS4 block: inactive; RGS4 act: inactive; MrgX1 ant reconf: inactive; HEK293 Ca flux: inactive; HEK293 Ca counter: inactive; HEK293 Ca cntr2: inactive

What do the screens show for `CCOCCn1c(CC)nc2ccccc21`?
MrgX1 antag: inactive; MrgX1 ag: inactive; MrgX1 PAM: inactive; RGS4 block: inactive; RGS4 act: inactive

What do the screens show for `COc1ccc(-c2nonc2NC(=O)c2ccco2)cc1OC`?
MrgX1 antag: inactive; MrgX1 ag: inactive; MrgX1 PAM: inactive; RGS4 block: inactive; RGS4 act: inactive

Results for COc1ccccc1NC(=O)CSc1nc(N)cc(N)n1 ?
MrgX1 antag: -5.5; MrgX1 ag: inactive; MrgX1 PAM: inactive; RGS4 block: inactive; RGS4 act: inactive; MrgX1 ant reconf: inactive; HEK293 Ca flux: inactive; HEK293 Ca counter: inactive; HEK293 Ca cntr2: inactive

How did O=c1cc(Cc2ccccc2)[nH]c(=S)[nH]1 do in these assays?
MrgX1 antag: -5.01; MrgX1 ag: inactive; MrgX1 PAM: inactive; RGS4 block: inactive; RGS4 act: inactive; MrgX1 ant reconf: inactive; HEK293 Ca flux: inactive; HEK293 Ca counter: inactive; HEK293 Ca cntr2: inactive

Results for Cc1cc(NCCCN2CCOCC2)n2c(nc3ccccc32)c1C#N ?
MrgX1 antag: -5.99; MrgX1 ag: inactive; MrgX1 PAM: inactive; RGS4 block: inactive; RGS4 act: inactive; MrgX1 ant reconf: 78.3%; HEK293 Ca flux: inactive; HEK293 Ca counter: inactive; HEK293 Ca cntr2: inactive

How did CC(NC(=O)c1ccccc1)C(=O)N/N=C/c1ccco1 (stereo unspecified) do in these assays?
MrgX1 antag: inactive; MrgX1 ag: inactive; MrgX1 PAM: inactive; RGS4 block: inactive; RGS4 act: inactive

How did Cc1ccc(NS(=O)(=O)c2ccc3[nH]c(=O)[nH]c3c2)cc1 do in these assays?
MrgX1 antag: inactive; MrgX1 ag: inactive; MrgX1 PAM: inactive; RGS4 block: inactive; RGS4 act: inactive

What do the screens show for `C/C(=N/OC(=O)c1ccccc1)c1oc(C)nc1C`?
MrgX1 antag: inactive; MrgX1 ag: inactive; MrgX1 PAM: inactive; RGS4 block: inactive; RGS4 act: inactive

Results for Cc1ccc(-c2nn(-c3ccccc3)cc2/C=N/n2c(-c3cccs3)n[nH]c2=S)cc1 ?
MrgX1 antag: inactive; MrgX1 ag: inactive; MrgX1 PAM: inactive; RGS4 block: inactive; RGS4 act: inactive

What do the screens show for `COc1ccc(-n2ncc3c2CC(C)(C)CC3NC(=O)CCCN2CCCC2=O)cc1` (stereo unspecified)?
MrgX1 antag: inactive; MrgX1 ag: inactive; MrgX1 PAM: inactive; RGS4 block: inactive; RGS4 act: inactive

What do the screens show for `COCc1cc(=O)[nH]c(=S)[nH]1`?
MrgX1 antag: -7.13; MrgX1 ag: inactive; MrgX1 PAM: inactive; RGS4 block: inactive; RGS4 act: inactive; MrgX1 ant reconf: inactive; HEK293 Ca flux: inactive; HEK293 Ca counter: inactive; HEK293 Ca cntr2: inactive

Results for O=c1cc(-c2ccc(O)c(O)c2)oc2cc(O)cc(O)c12 ?
MrgX1 antag: inactive; MrgX1 ag: inactive; MrgX1 PAM: inactive; RGS4 block: inactive; RGS4 act: inactive

Results for COc1cccc(C2=CC(c3cccs3)n3nnnc3N2)c1 (stereo unspecified) ?
MrgX1 antag: -5.47; MrgX1 ag: inactive; MrgX1 PAM: inactive; RGS4 block: inactive; RGS4 act: inactive; MrgX1 ant reconf: 84.0%; HEK293 Ca flux: inactive; HEK293 Ca counter: inactive; HEK293 Ca cntr2: inactive

What do the screens show for `Cc1onc(-c2c(F)cccc2Cl)c1C(=O)Nc1nccs1`?
MrgX1 antag: -4.6; MrgX1 ag: inactive; MrgX1 PAM: inactive; RGS4 block: inactive; RGS4 act: inactive; MrgX1 ant reconf: inactive; HEK293 Ca flux: inactive; HEK293 Ca counter: inactive; HEK293 Ca cntr2: inactive

Screening data deposited in PubChem by Johns Hopkins Ion Channel Center.
